Laboratory results as given in ChEMBL document CHEMBL3588837, “Development and validation of a novel assay to identify radiosensitizers that target nucleophosmin 1” (Bioorg Med Chem, 2015).
Calls of active or inactive are those of the source. The calls are words filed in the database; no cut-off is given here.

Assays:
[1] = test system: Nucleophosmin (Homo sapiens), P06748 [T199N]; assay: (§1) Inhibition of phosphorylated NPM1 recruitment to chromatic in 6 Gy irradiated human A549 cells assessed as band intensity ratio of protein solubility measured as extraction of pT199NPM1 pretreated 30 mins and measured after 90 mins of irradiation at 25 uM by Western blot analysis in presence of high NP-40 lysis buffer relative to DMSO control; type: cell-based
Nucleophosmin (Homo sapiens), P06748 [T199N], sequence (P06748 whole entry T199N): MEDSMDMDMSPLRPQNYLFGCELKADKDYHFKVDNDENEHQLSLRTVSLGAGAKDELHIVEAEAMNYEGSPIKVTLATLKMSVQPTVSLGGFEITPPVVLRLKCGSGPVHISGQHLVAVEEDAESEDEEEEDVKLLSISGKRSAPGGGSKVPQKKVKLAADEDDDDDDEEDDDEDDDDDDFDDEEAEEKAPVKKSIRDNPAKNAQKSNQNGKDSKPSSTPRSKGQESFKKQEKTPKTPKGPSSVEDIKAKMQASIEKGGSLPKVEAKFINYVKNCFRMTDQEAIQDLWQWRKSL
In short: (§2)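 A549 cells at 70–80% confluency were exposed to compound for 30 min, given 6 Gy from a Cs137 source at 2 Gy/min, and held 90 min at 37°C. Equal protein was run on 10% SDS-PAGE and immunoblotted for pT199 NPM1 and total NPM1. Band intensity ratio = (compound+6 Gy)/(DMSO+6 Gy).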

[2] = test system: Nucleophosmin (Homo sapiens), P06748 [T199N]; assay: Inhibition of phosphorylated NPM1 recruitment to chromatic in 6 Gy irradiated human A549 cells assessed as extraction of pT199NPM1 pretreated 30 mins and measured after 90 mins of irradiation at 25 uM by Western blot analysis in presence of high RIPA lysis buffer; type: cell-based
[3] = test system: Nucleophosmin (Homo sapiens), P06748 [T199N]; assay: Inhibition of phosphorylated NPM1 recruitment to chromatic in 6 Gy irradiated human A549 cells assessed as increase in protein solubility as extraction of pT199NPM1 pretreated 30 mins and measured after 90 mins of irradiation at 10 uM by Western blot analysis; type: cell-based
In short: (§3)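 Drug or DMSO at various concentrations was present on A549 cells for 30 min before, during, and 90 min after 0 or 6 Gy. Nuclear proteins were extracted in 420 mM NaCl high salt buffer and blotted for pT199 NPM1. Buffer-soluble pNPM1 in irradiated cells was quantified relative to non-irradiated cells (±SD, N=3). EC50 was taken from the band intensity plot.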

[4] = test system: Nucleophosmin (Homo sapiens), P06748 [T199N]; assay: Inhibition of phosphorylated NPM1 recruitment to chromatic in 6 Gy irradiated human A549 cells assessed as extraction of pT199NPM1 pretreated 30 mins and measured after 90 mins of irradiation at 25 uM by Western blot analysis in presence of high NP-40 lysis buffer; type: cell-based
[5] = test system: Nucleophosmin (Homo sapiens), P06748 [T199N]; assay: Inhibition of phosphorylated NPM1 recruitment to chromatic in 6 Gy irradiated human A549 cells assessed as extraction of pT199NPM1 pretreated 30 mins and measured after 90 mins of irradiation at 25 uM by Western blot analysis in presence of high salt lysis buffer; type: cell-based
In short: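 A549 cells were dosed with 25 μM drug for 30 min, irradiated, and incubated 90 min. Nuclei were isolated on ice, then extracted in high salt buffer (10 mM HEPES pH 7.2, 420 mM NaCl, 1.5 mM MgCl2, 0.5 mM DTT, 25% glycerol). Extracts were immunoblotted for pT199 NPM1 and total NPM1.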

[6] = test system: Nucleophosmin (Homo sapiens), P06748 [T199N]; assay: Inhibition of phosphorylated NPM1 recruitment to chromatic in 6 Gy irradiated human IMR90 cells assessed as extraction of pT199NPM1 pretreated 30 mins and measured after 90 mins of irradiation at 25 uM by Western blot analysis relative to DMSO control in presence of high NP-40 lysis buffer; type: cell-based; conditions: IMR-90
In short: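 IMR-90 normal lung fibroblasts, grown in DMEM, received 25 μM drug for 30 min, were irradiated, and were incubated 90 min. Total lysate was prepared with NP-40 lysis buffer and analysed by Western blot for pT199 NPM1.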

[7] = molecular target: T1, Nucleophosmin (Homo sapiens, UniProt P06748, T199N); assay: (§4) Inhibition of phosphorylated NPM1 recruitment to chromatic in 6 Gy irradiated human A549 cells assessed as increase in protein solubility as extraction of pT199NPM1 pretreated 30 mins and measured after 90 mins of irradiation by Western blot analysis; type: cell-based; in short: as §3
T1 sequence (P06748 whole entry T199N): as above

[8] = molecular target: Nucleophosmin (Homo sapiens) (UniProt P06748); assay: Inhibition of phosphorylated NPM1 recruitment to chromatic in 6 Gy irradiated human A549 cells assessed as increase in solubility of protein pretreated 30 mins and measured after 90 mins of irradiation at 2.5 to 5 uM by Western blot analysis relative to DMSO control in presence of high NP-40 lysis buffer; type: cell-based
Nucleophosmin (Homo sapiens), sequence (P06748 whole entry): as the sequence (P06748 whole entry T199N) above, with N199T counted along it

[9] = test system: NCI-H460; assay: Radiodensitization of 6 Gy irradiated human H460 cells assessed as colony formation pretreated 30 mins followed by irradiated for 90 mins and washed off measured after 10 to 14 days incubation at 5 uM by trypan blue assay; type: functional, cell-based
In short: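 H460 cells, grown in RPMI-1640, were plated in T25 flasks and exposed to 5 μM drug at 37°C for 30 min. They were then irradiated at various radiation doses and incubated 90 min. Drug was washed off with PBS and fresh medium added. Flasks were kept 10–14 days, and colonies were stained with trypan blue and counted.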

[10] = test system: Nucleophosmin (Homo sapiens), P06748 [T199N]; assay: as §1, with “2.5” for “25”; type: cell-based
[11] = test system: Nucleophosmin (Homo sapiens), P06748 [T199N]; assay: as §4, with “analysis relative to YTR107 in presence of high NP-40 lysis buffer” for “analysis”; type: cell-based
[12] = molecular target: T1, Nucleophosmin; assay: Inhibition of phosphorylated NPM1 recruitment to chromatic in 6 Gy irradiated human A549 cells assessed as extraction of pT199NPM1 pretreated 30 mins and measured after 90 mins of irradiation by Western blot analysis in presence of high NP-40 lysis buffer; type: cell-based
[13] = molecular target: Nucleophosmin (Homo sapiens) (UniProt P06748); assay: Inhibition of phosphorylated NPM1 recruitment to chromatic in 6 Gy irradiated human A549 cells assessed as increase in solubility of protein pretreated 30 mins and measured after 90 mins of irradiation at 5 uM by Western blot analysis relative to DMSO control in presence of high NP-40 lysis buffer; type: cell-based
[14] = test system: Nucleophosmin (Homo sapiens), P06748 [T199N]; assay: Inhibition of phosphorylated NPM1 recruitment to chromatic in 6 Gy irradiated human A549 cells assessed as extraction of pT199NPM1 pretreated 30 mins and measured after 90 mins of irradiation at 2.5 uM by Western blot analysis relative to DMSO control in presence of high NP-40 lysis buffer; type: cell-based; in short: as §2

Question: Which Ratio [1] does the source give for `COc1cc(Cn2c(C)c(C=C3C(=O)NC(=O)NC3=O)c3ccccc32)cc(OC)c1OC` here?
Answer: Its Ratio is 1.16.

Question: With `COc1ccc(Cn2c(C)c(C=C3C(=O)NC(=S)NC3=O)c3ccccc32)c(OC)c1` as the compound, how does the Ratio [1] read?
Answer: The Ratio was 1.22.

Question: With `Cc1c(C=C2C(=O)NC(=O)NC2=O)c2ccccc2n1Cc1ccccc1C(F)(F)F` as the compound, how does the Ratio [1] read?
Answer: Its Ratio is 1.16.

Question: `Cc1c(C=C2C(=O)NC(=S)NC2=O)c2ccccc2n1Cc1ccc(C#N)cc1` was tested. Which Ratio [1] did it give?
Answer: The Ratio was 1.86.

Question: Which Ratio [1] does the source give for `Cc1c(C=C2C(=O)NC(=S)NC2=O)c2ccccc2n1Cc1ccccc1Br` here?
Answer: The Ratio was 1.68.

Question: Which Ratio [1] does the source give for `Cc1c(C=C2C(=O)NC(=O)NC2=O)c2ccccc2n1Cc1ccccc1` here?
Answer: Its Ratio is 1.53.

Question: With `COC(=O)c1ccc(Cn2c(C)c(C=C3C(=O)NC(=O)NC3=O)c3ccccc32)cc1` as the compound, how does the Ratio [1] read?
Answer: Its Ratio is 1.48.

Question: `N#Cc1ccc(Cn2cc(C=C3C(=O)NC(=O)NC3=O)c3ccccc32)cc1` was tested. Which Ratio [1] did it give?
Answer: Its Ratio is 1.51.

Question: What about the Activity [2] of the same compound?
Answer: Its Activity is “Active”.

Question: What about the Activity [3] of the same compound?
Answer: Its Activity is “Active”.

Question: And the Activity [4]?
Answer: Its Activity is “Active”.

Question: And the Activity [5]?
Answer: Its Activity is “Active”.

Question: And the Activity [6]?
Answer: The Activity was “inactive”.

Question: What about the EC50 [7] of the same compound?
Answer: Its EC50 is 9.7 µM.

Question: How did the Ratio [1] turn out when `Cc1c(C=C2C(=O)NC(=S)NC2=O)c2ccccc2n1Cc1ccccc1C(F)(F)F` was run?
Answer: Its Ratio is 1.54.

Question: For `COC(=O)c1ccc(Cn2c(C)c(C=C3C(=O)NC(=S)NC3=O)c3ccccc32)cc1`, which Ratio [1] is on record?
Answer: The Ratio was 1.74.

Question: For `COc1cc(Cn2c(C)c(C=C3C(=O)NC(=S)NC3=O)c3ccccc32)cc(OC)c1`, which Ratio [1] is on record?
Answer: The Ratio was 1.97.

Question: Which Ratio [1] does the source give for `COc1cc(Cn2c(C)c(C=C3C(=O)NC(=O)NC3=O)c3ccccc32)cc(OC)c1` here?
Answer: Its Ratio is 1.63.

Question: And the Activity [8]?
Answer: Its Activity is “inactive”.

Question: For `Cc1c(C=C2C(=O)NC(=O)NC2=O)c2ccccc2n1Cc1ccccc1Br`, which Ratio [1] is on record?
Answer: Its Ratio is 1.05.

Question: For `Cc1c(C=C2C(=O)NC(=S)NC2=O)c2ccccc2n1Cc1ccccc1`, which Ratio [1] is on record?
Answer: The Ratio was 1.96.

Question: For `Cc1c(C=C2C(=O)NC(=S)NC2=O)c2ccccc2n1Cc1ccc(Br)cc1`, which Activity [9] is on record?
Answer: The Activity was “Active”.

Question: And the Ratio [10]?
Answer: Its Ratio is 1.78.

Question: And the fold change (FC) [11]?
Answer: Its fold change (FC) is 4.

Question: What about the EC50 [12] of the same compound?
Answer: The EC50 was 2500 nM.

Question: What does the source list for `Cc1c(C=C2C(=O)NC(=O)NC2=O)c2ccccc2n1Cc1ccc(C#N)cc1`?
Answer: Activity [13]: Active; Ratio [1]: 1.58; Activity [14]: inactive

Question: For `Cc1c(C=C2C(=O)NC(=O)NC2=O)c2ccccc2n1Cc1ccc(Br)cc1`, which Ratio [1] is on record?
Answer: The Ratio was 1.23.

Question: Which Ratio [1] does the source give for `COc1cc(Cn2c(C)c(C=C3C(=O)NC(=S)NC3=O)c3ccccc32)cc(OC)c1OC` here?
Answer: The Ratio was 1.97.
